A3A deaminase: blocks human APOBEC3A ssDNA deamination; P31941; recombinant A3A, FAM/TAMRA ssDNA deamination fluorescence; inhibition, % at 20 µM; actives 0.41% (n = 330,000); AID 493011;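 active means at least 40% inhibition at 20 µM here, with at most 30% in a related deaminase screen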;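 further: plate controls were A3A with DMSO for no effect and wells lacking A3A enzyme for full effect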
Target sequence (P31941 whole entry, looked up): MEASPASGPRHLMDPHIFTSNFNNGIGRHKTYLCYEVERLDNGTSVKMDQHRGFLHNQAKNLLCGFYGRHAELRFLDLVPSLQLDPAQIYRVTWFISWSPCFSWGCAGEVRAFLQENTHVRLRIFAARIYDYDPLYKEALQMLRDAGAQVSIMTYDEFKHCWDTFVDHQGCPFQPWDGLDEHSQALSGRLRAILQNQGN
ASAP1 GAP inh: ASAP1 ArfGAP inhibition; inhibition, % at 16.5 µM; actives 0.19% (n = 360,000); ASAP1-stimulated ARF1 GTP hydrolysis, GDP FP detection; Q9ULH1; in the data active means inhibition above about 25%;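 further: 0% = vehicle with enzyme and substrate and 100% = no enzyme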
ARFGAP1 inh: inhibitors of rat ARFGAP1 | Arfgap1-stimulated ARF1 GTP hydrolysis, GDP FP detection | AID 651572 | actives 0.26% (n = 360,000) | Q62848 | inhibition, % at 16.5 µM;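 active means inhibition above a per-plate limit, mean inhibition of low control wells plus 3 SD, cut at about 25% in these data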;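 further: 0% = DMSO wells with enzyme and 100% = wells lacking Arfgap1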
Target sequence (Q62848 1-136 limits assumed): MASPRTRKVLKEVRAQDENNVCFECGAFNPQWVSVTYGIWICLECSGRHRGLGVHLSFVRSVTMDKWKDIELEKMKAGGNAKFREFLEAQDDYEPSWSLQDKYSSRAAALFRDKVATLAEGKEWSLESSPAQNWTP
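Material: rat Arfgap1 GAP domain (His6, aa 1-136), purified enzyme. Also added: human ARF1(Δ1-17)-GTP substrate. Compound dosing: 16.5 µM single point, 1.26% DMSO. Timing: enzyme reaction 120 min at 25 °C after 20 min preincubation. Signal: GDP detection by fluorescence polarization. Read-out basis: percent inhibition of GAP-stimulated GDP formation, scaled between DMSO and no-Arfgap1 medians.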
Mot1-301 SUMO: SUMOylation pathway inhibition by Mot1-301 growth rescue. S. cerevisiae Mot1-301 growth rescue, ATP luminescence, 38.5C; percent above DMSO median, 100 means doubled. growth rescue, % at 18.8 µM. actives 1% (n = 320,000);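 active means every valid replicate shows activation above 250% relative to neutral control wells; inactive means the rest, any valid replicate at or below 250%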;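 further: OY570 slx delta 5 strain wells were the positive control but not used for scaling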
C2C12 statin: protects C2C12 myotubes from simvastatin toxicity | ATP luminescence, 48 h; scaled: DMSO 0, geranylgeraniol control 100 | actives 0.78% (n = 330,000) | rescue of ATP level, % at 7.49 µM | AID 602340;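 active means mean ATP rescue above about 67%, or every replicate alone reaching that limit, limit read from the data, passing the limit was not always enough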;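 further: myotubes were challenged with 10 µM simvastatin during compound exposure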
APOBEC3G inh: APOBEC3G (human) deaminase inhibition; actives 0.28% (n = 330,000); recombinant A3G, ssDNA deamination FAM/TAMRA fluorescence; inhibition, % at 20 µM; Q9HC16; AID 493012;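 active means inhibition of at least 40% at 20 µM, with no more than 30% in the related APOBEC3A deaminase screen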;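 further: plate controls were DMSO wells with A3G for no effect and wells lacking A3G enzyme for full effect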
Target sequence (Q9HC16 whole entry, looked up): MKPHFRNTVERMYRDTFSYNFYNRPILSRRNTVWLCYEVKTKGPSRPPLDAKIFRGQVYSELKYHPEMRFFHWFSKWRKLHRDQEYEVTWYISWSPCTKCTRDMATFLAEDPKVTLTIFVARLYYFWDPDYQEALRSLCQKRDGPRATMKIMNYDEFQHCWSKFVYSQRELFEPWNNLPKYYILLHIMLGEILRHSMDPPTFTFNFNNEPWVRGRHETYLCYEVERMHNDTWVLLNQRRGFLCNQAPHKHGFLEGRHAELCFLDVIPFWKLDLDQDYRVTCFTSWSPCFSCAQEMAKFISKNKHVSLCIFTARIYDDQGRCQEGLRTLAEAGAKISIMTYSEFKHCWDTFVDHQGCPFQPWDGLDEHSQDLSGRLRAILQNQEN
An asterisk follows results filed as active; nt = no result shown. This is a sample that favours compounds with a hit; in the whole collection about 2.1% have one here.

SMILES	A3A deaminase	ASAP1 GAP inh	ARFGAP1 inh	Mot1-301 SUMO	C2C12 statin	APOBEC3G inh
COC(=O)c1cn(CC(=O)N2C(C)CCCC2C)c2ccccc12 (stereo not given)	-3.6	9.8	0.4	8.6	104.5*	-7.7
Cc1ccc(C)c(N2CCN(C(=O)CN3C(=O)c4ccccc4C3=O)CC2)c1	6.7	2.1	-5.6	-1.6	3.4	-1.0
CN(C)c1ccc(C(=O)OCC(=O)N2CCOCC2)cc1	1.1	12.0	13.0	-2.2	nt	0.0
Cc1ccc(NC(=O)c2scc3c2CCCC3)cc1	3.4	-10.9	0.6	2.7	nt	-1.8
Cc1ccc(-c2nc(-c3ccccn3)sc2CC(=O)O)cc1	-1.8	-1.4	4.0	327.9*	-12.9	-0.4
Nc1ccccc1C(=O)N1CCC(O)(c2ccc(Cl)cc2)CC1	-1.1	-10.4	12.8	324.7*	-9.5	-7.6
O=C(CSc1nnc(-c2ccc(Br)cc2)o1)Nc1cccc(C(=O)O)c1	-1.0	-5.5	4.8	-22.5	-7.2	-11.2
CCn1c(CNc2ccc(F)cc2)nnc1SCC(=O)Nc1ccc(OC)cc1	-1.1	1.5	-16.1	7.1	119.0*	-2.2
CCOC(=O)N1CCN(C2CC(=O)N(c3ccc(Oc4ccccc4)cc3)C2=O)CC1 (stereo not given)	5.1	-1.2	-2.8	13.8	125.5*	1.0
COc1ccc2c(c1)OC[C@H]1[C@H]2N2C(=O)c3ccc(C)cc3NC(=O)[C@@]2(C)[C@H]1c1ccccc1	2.0	8.3	-5.3	355.7*	9.7	-3.0
CCCCN(CCCC)C(=O)C1CC=CCC1C(=O)O (stereo not given)	-2.5	9.9	-1.2	2.1	-1.1	-3.5
Cc1cc(S(=O)(=O)Nc2ccccc2C(=O)O)ccc1Cl	-1.0	-8.4	1.4	12.9	73.4*	-4.6
COc1cc2c(cc1OC)C(c1cc(OC)c(OC)c(OC)c1)NCC2 (stereo not given)	-4.4	-3.4	1.2	-6.4	113.2*	-4.8
COc1ccc(NC(=O)N[C@@H]2CC[C@H](CCNC(=O)CCN3CCCCC3)O[C@H]2CO)cc1	nt	nt	nt	nt	6.5	nt
COc1ccc(NC(=S)Nc2ccc(Oc3ccccc3)cc2)cc1	-3.3	-4.7	-1.4	276.8*	7.0	-3.4
O=C(C[C@H]1CC[C@@H]2[C@H](COC[C@@H](O)CN2S(=O)(=O)c2cccc(Cl)c2)O1)Nc1ccccc1	nt	nt	nt	nt	-20.8	nt
COC(=O)COc1ccc2c(c1)O/C(=C\c1ccco1)C2=O	5.3	10.0	2.9	-13.5	-6.2	-4.0
CC(C)NC(=O)CS(=O)(=O)c1ccccc1	2.6	-4.4	-4.6	267.9	112.1*	-0.1
CCn1c(SCC(=O)Nc2nc(C)c(C(=O)OC)s2)nnc1C(C)C	-0.5	4.5	8.8	204.4	81.8*	-3.1
O=C(NCCCN1CCOCC1)c1ccc(NC(=O)C2COc3ccccc3O2)cc1 (stereo not given)	0.3	3.6	-1.7	-3.9	nt	-0.6
C[C@H](NC(=O)C[C@@H]1CC[C@H](NC(=O)C2CCOCC2)[C@H](CO)O1)c1ccccc1	nt	nt	nt	nt	0.3	nt
O=C(NCC(c1ccco1)N1CCCC1)c1ccc(Cl)cc1 (stereo not given)	0.5	-15.4	4.7	123.6	91.9*	2.0
COc1ccc(OC)c(CN2CCN(Cc3ccc(OC)c(OC)c3OC)CC2)c1	nt	-5.4	-10.7	nt	-2.3	nt
C[C@H](CO)N1C[C@H](C)[C@H](CN(C)S(=O)(=O)c2ccccc2)Oc2c(NC(=O)Nc3ccc(C(F)(F)F)cc3)cccc2C1=O	nt	nt	nt	nt	2.8	nt
COc1ccccc1C(=O)Nc1ccc2c(c1)OCO2	5.1	2.0	-13.8	0.8	113.8*	1.9
SMILES	A3A deaminase	ASAP1 GAP inh	ARFGAP1 inh	Mot1-301 SUMO	C2C12 statin	APOBEC3G inh
Cn1c(SCC(=O)Nc2ccccc2Cl)nnc1C1CC1	-0.6	1.8	9.1	3.2	12.7	-6.3
COc1ccc(S(=O)(=O)Nc2ccc3c(c2)CC(=O)N([C@H](C)CO)C[C@H](C)[C@H](CN(C)Cc2ccc(Oc4ccccc4)cc2)O3)cc1	nt	nt	nt	nt	5.0	nt
C[C@@H]1CN([C@@H](C)CO)C(=O)c2cc(NC(=O)CCN3CCOCC3)ccc2O[C@H]1CN(C)Cc1ccccc1	nt	nt	nt	nt	-10.9	nt
COC(=O)c1ccc(NC(=O)c2cc3sccc3n2C)cc1	nt	7.3	1.7	-38.1	3.7	nt
Cc1cc(=O)[nH]c(SCC(=O)Nc2c(C)n(C)n(-c3ccccc3)c2=O)n1	-5.7	11.0	-0.8	-9.5	-15.9	-8.5
CCCN1CCN(C(=O)c2ccc3nc(CC)c(CC)nc3c2)CC1	-0.5	-4.7	-4.3	7.4	-1.0	-1.1
O=C(CS(=O)(=O)c1ccccc1)NC1CCCCC1	1.2	1.9	6.8	1.4	12.3	0.9
COc1ccc(-c2[nH]ncc2CNCC(C)(C)N2CCOCC2)cc1F	-6.0	-3.4	7.4	-8.7	88.3*	-9.3
CC(=O)Nc1ccc(S(=O)(=O)NCCC(=O)NCCc2ccc(F)cc2)cc1	5.5	10.3	-4.9	5.3	nt	3.6
Cc1cc(N2CCN(c3nnnn3-c3ccccc3)CC2)n2ncnc2n1	3.9	1.6	4.0	0.2	110.8*	0.7
CCn1c(SCC(=O)c2ccc(OC)cc2)nnc1C(C)NC(=O)c1ccc(OC)cc1 (stereo not given)	1.6	-0.8	10.8	-14.2	75.6*	-6.1
CCC1(C)C2(C#N)C(N)=NC(OC)(OC)C12C#N (stereo not given)	31.9	-0.5	6.6	4.0	72.2*	11.0
CCN(Cc1ccccc1)C(c1ccccn1)c1nnnn1C1CCCCC1 (stereo not given)	3.6	12.3	-10.8	nt	-4.9	-5.1
O=C1C2C3C=CC(CO)(O3)C2C(=O)N1c1ccc(-c2ccccc2)cc1 (stereo not given)	-5.2	nt	nt	324.4*	nt	8.3
CC(=O)c1cccc(Nc2nc(-c3ccccc3)nc3ccccc23)c1	-1.1	15.8	2.9	-7.1	-18.5	18.7
O=C(C[C@@H]1CC[C@@H]2[C@H](COC[C@@H](O)CN2C(=O)c2ccccc2F)O1)NCc1ccccc1	nt	nt	nt	nt	-4.8	nt
O=C(Nc1ccc2c(c1)oc1ccc(S(=O)(=O)N3CCCC3)cc12)C1CC1	3.4	7.0	0.9	2.4	10.2	6.2
CC(=O)N[C@@H]1CC[C@H](CCNC(=O)C2CCCC2)O[C@H]1CO	nt	nt	nt	nt	-4.4	nt
COCC(=O)N(C)C[C@H]1Oc2cc(-c3ccc(OC)cc3)ccc2S(=O)(=O)N([C@@H](C)CO)C[C@H]1C	nt	nt	nt	nt	10.1	nt
CSc1ccc(C(C(C(=O)c2cccs2)N2CCOCC2)N2CCOCC2)cc1 (stereo not given)	-1.4	4.4	-0.9	-5.4	77.4*	3.3
CC(C)(C)OC(=O)N[C@@H](Cc1ccccc1)c1nnc(S(=O)(=O)Cc2cccc(F)c2)o1	-3.2	nt	nt	274.6*	nt	-7.8
CC(Sc1nncn1C)C(=O)Nc1ccc(Cl)cn1 (stereo not given)	-1.0	-8.0	1.6	-11.6	nt	-1.4
C[C@@H]1CCCCO[C@@H](CN(C)S(=O)(=O)c2ccc(F)cc2)[C@@H](C)CN([C@@H](C)CO)C(=O)c2cc(NC(=O)Nc3cccc4ccccc34)ccc2O1	nt	nt	nt	nt	37.3	nt
O=C(C1CC(c2ccc(F)cc2)=NO1)N1CCN(Cc2ccccc2)CC1 (stereo not given)	-3.1	6.1	4.1	317.6*	1.9	-4.1
